# In the library only some 2.6% were active in any assay of this set; here they are far more common.
# rRNA inh HTS: inhibits bacterial ribosomal RNA function over humanized ribosomes | AID 720706 | 1.6% of 350,000 active | E. coli WT GFP vs humanized-ribosome RFP mutants, fluorescence, 24 h; stronger effect = lower value; DMSO median 0, no signal -100 | GFP signal change (wild-type ribosome), % (test concentration not listed);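 active means significant combined selectivity score with lowered wild-type GFP, culture density cut under 30%, mutant RFP and density less affected; inactive means any of these conditions unmet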
# E-sel inducer: induces E-selectin expression in human endothelial cells; P16581; HUVEC E-selectin immunofluorescence imaging; normalized: neutral wells 0, TNF-alpha wells 100; activation, % at 7.58 µM; 0.37% of 260,000 active; AID 686992;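 active means mean E-selectin-positive cell signal at least 10% of the positive control, reached in at least 60% of replicates, without over 20% cell loss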
#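 Read-out basis: % PE-positive cells; Test system: HUVEC primary endothelial cells; Technique: immunofluorescence imaging; Dosing: single-point compound dose.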
# MLL AF4-AF9 inh: MLL-AF4/AF9 protein interaction inhibition. 0.47% of 350,000 active. AID 651704. inhibition, % at 10 µM. P42568. AlphaScreen, biotin-AF4 peptide binding to FLAG-AF9;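 active means every replicate reaching a set inhibition limit, whatever the replicate mean, cut at about 25% in these data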;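 further: 0% = plate neutral control median and 100% = total signal loss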
# RAD54 inh: blocks human RAD54 Holliday junction branch migration. FAM/BHQ fluorescence. inhibition, % at 10.4 µM. 0.14% of 360,000 active;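 active means mean normalized replicate activity at least 40 and at least half of replicates scoring 40 or more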;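 further: 0% = median of neutral control wells and 100% = median of positive control wells; inhibitors cause a drop in the FAM fluorescence signal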
# Target sequence (Q92698 whole entry, looked up): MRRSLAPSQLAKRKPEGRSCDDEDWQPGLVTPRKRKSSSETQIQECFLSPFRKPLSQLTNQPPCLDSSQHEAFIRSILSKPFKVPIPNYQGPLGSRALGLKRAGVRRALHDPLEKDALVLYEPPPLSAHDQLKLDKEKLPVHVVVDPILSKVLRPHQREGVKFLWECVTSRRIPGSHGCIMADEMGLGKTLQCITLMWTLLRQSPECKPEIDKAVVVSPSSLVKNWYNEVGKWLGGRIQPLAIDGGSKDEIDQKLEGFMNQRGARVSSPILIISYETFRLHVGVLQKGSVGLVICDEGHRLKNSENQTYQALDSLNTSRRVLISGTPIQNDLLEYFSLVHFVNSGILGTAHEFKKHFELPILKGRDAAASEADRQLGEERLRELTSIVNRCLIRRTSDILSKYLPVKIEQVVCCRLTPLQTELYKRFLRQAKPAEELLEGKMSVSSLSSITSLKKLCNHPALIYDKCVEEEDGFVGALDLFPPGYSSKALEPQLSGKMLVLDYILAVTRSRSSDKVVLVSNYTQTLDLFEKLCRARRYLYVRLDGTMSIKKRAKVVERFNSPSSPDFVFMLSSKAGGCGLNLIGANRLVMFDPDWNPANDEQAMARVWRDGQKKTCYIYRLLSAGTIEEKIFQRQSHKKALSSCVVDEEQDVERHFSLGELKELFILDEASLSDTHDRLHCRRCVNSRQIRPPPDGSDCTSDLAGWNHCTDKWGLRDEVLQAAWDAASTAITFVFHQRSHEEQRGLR
# RAD52 inh: inhibitors of human RAD52 DNA annealing; recombinant RAD52 DNA annealing, FRET fluorescence; 0.46% of 360,000 active; AID 651710; P43351; inhibition, % at 18.7 µM;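 active means every replicate showing at least 50% inhibition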
# INS-1E GSIS act: primary screen for activators of insulin secretion dependent on glucose, INS-1E cells, GLuc reporter luminescence; INS-1E GLuc reporter insulin secretion, 2-3 h; activation, % at 16.6 µM; 0.61% of 370,000 active; AID 743287;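 active means lowest replicate activation of at least 40%, so every replicate reaches that level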;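 further: 0% = median of neutral control wells and 100% = median of IBMX positive control wells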
# * hit, by the source's call; ? = inconclusive; . = not tested or not shown; ! = a repeat was not active.
SMILES,rRNA inh HTS,E-sel inducer,MLL AF4-AF9 inh,RAD54 inh,RAD52 inh,INS-1E GSIS act
COc1ccccc1-c1nn(-c2ccccc2)cc1C(=O)N1CCc2ccccc2C1,-14.5,-1.0,5.5,6.6,-4.9,-39.6
Cc1ccc(Nc2nc(-c3ccc(O)c(O)c3)cs2)nc1,-58.4,.,42.2*,.,-17.9,-2.3
COc1ccccc1CCN1CCCC(CN(C)C(=O)c2ccc3nc[nH]c3c2)C1 (stereo unspecified),5.0,.,2.2,-6.2,7.7,17.1
Nc1ccccc1Sc1nc2ccccc2[nH]1,.,1.7,-3.6,.,3.6,5.2
O=C(NC(=S)N1CCN(Cc2ccccc2)CC1)c1cccnc1,13.6,.,-0.9,2.7,-19.1,10.3
CCC(=O)Nc1ccc2c(c1)C(=O)N(C)C[C@@H](OC)[C@@H](C)CN(C(=O)c1ccccn1)[C@H](C)CO2,1.7,-0.2,?,-1.2,-30.5,7.1
C[C@@H]1CN([C@H](C)CO)C(=O)Cc2cc(NC(=O)CCN3CCOCC3)ccc2O[C@H]1CN(C)S(=O)(=O)c1cn(C)cn1,4.0,-4.0,-5.4,-22.6,-4.0,0.9
Cn1nc(-c2ccc(Cl)cc2)cc1NC(=O)Nc1ccccc1,-44.5*,0.0,5.3,2.1,-13.1,-37.1
O=C(Nc1ccc(Cl)cc1)Nc1nc(-c2ccccc2)cs1,-37.7*,.,-4.8,.,-23.6,-2.1
N#C/C(=C\c1c(N2CCN(c3ccccc3)CC2)nc2ccccn2c1=O)C(N)=O,-1.2,.,2.7,1.0,-19.8,11.0
C[C@@H]1CN([C@H](C)CO)C(=O)c2cc(NC(=O)c3ccccc3)ccc2O[C@@H](C)CCCCO[C@H]1CN(C)C(=O)Nc1ccccc1,-3.9,.,-0.7,0.4,-38.9,-15.0
FC(F)(F)COc1nc(N/N=C/c2cccnc2)nc(N2CCCCC2c2ccccn2)n1 (stereo unspecified),-33.4*,10.7,2.4,-0.8,-3.7,-8.1
COc1ccc2nc3ccccc3nc2c1NC(=O)c1ccc(Cl)cc1Cl,.,0.0,.,-16.0,.,86.6*
Cc1cc(OCC(O)CNC(C)c2ccccc2)ccc1C(C)C (stereo unspecified),-35.9,0.2,6.4,11.1,42.2,379.3*
C/C=C/c1cnc2c(c1)C(=O)N([C@@H](C)CO)C[C@H](C)[C@@H](CN(C)C(=O)CCN1CCCCC1)O2,4.7,-0.1,.,.,.,-1.9
CNc1ccc(C=C2C=Cc3ccccc32)cc1,-19.5*,0.8,6.4,.,-1.1,-3.0
C[C@H]1CN([C@@H](C)CO)C(=O)c2cc(NS(=O)(=O)c3ccccc3)ccc2O[C@H]1CN(C)C,-2.0,-0.1,-2.0,7.7,-10.6,3.8
COc1cc(OC)nc(Nc2nc(C(N)COCc3ccccc3)cs2)n1 (stereo unspecified),-62.0,5.8,2.6,2.9,-29.3,-25.0
CO[C@H]1CN(C)C(=O)c2cc(NC(=O)c3ccc4c(c3)OCO4)ccc2OC[C@@H](C)N(CC2CC2)C[C@H]1C,1.1,-0.4,-6.8,-8.6,4.5,1.2
Cc1ccc(S(=O)(=O)NCC[C@@H]2CC[C@H](NC(=O)CCN3CCCCC3)[C@@H](CO)O2)cc1,-0.7,-0.2,2.7,-1.1,1.9,0.2
CCN1CCN(C2=C(NS(=O)(=O)c3ccc(NC(C)=O)cc3)C(=O)c3ccccc3C2=O)CC1,-2.5,.,4.5,-3.3,-16.3,3.1
C[C@H](CO)N1C[C@H](C)[C@@H](CN(C)S(=O)(=O)c2ccc(F)cc2)Oc2cc(Br)ccc2S1(=O)=O,-25.1*!,0.7,1.9,-0.5,14.5,-23.7
COc1ccc(C(=O)c2c3ccccc3[n+]([O-])n2CCCN)cc1,-4.9,0.0,0.1,-10.9,-0.1,-1.3
O=C1S/C(=C\c2ccc(O)c([N+](=O)[O-])c2)C(=O)N1Cc1cccc([N+](=O)[O-])c1,17.2,.,0.4,5.9,-4.9,6.6
CC(C)Nc1nc(NC(N)=S)nc(NC(C)(C)C)n1,-8.1,0.4,-1.2,.,-2.0,44.0*
SMILES,rRNA inh HTS,E-sel inducer,MLL AF4-AF9 inh,RAD54 inh,RAD52 inh,INS-1E GSIS act
Cc1ccc(C)c(OCC(=O)Nc2nonc2NC(=O)COc2cc(C)ccc2C)c1,.,.,.,14.3,.,128.6*
CCOC(=O)c1nnc(-c2ccccc2)o1,.,-0.2,.,-12.2,.,.
CC(C)NC(=O)Nc1ccc2c(c1)C(=O)N(C)[C@@H]1CC[C@H](CC(=O)NC3CCCCC3)O[C@@H]1CO2,-3.6,0.1,.,-7.6,.,-0.3
O=S1(=O)N[C@H](Cc2ccccc2)COc2cc(N3CCCCC3)ccc21,-2.2,-0.1,0.4,.,-88.8,-9.6
Oc1ccc(Cl)cc1CNCc1ccc(F)c(F)c1,-10.8,0.0,-2.7,3.5,15.3,9.4
CC1CCN(c2nc(-c3cccnc3)nc3scc(-c4ccccc4)c23)CC1,8.2,.,0.4,.,-20.2,3.7
Cc1cccc(N2CCN(C(=O)N3CCCCC3)CC2)c1C,-36.0*,0.5,2.1,.,-13.2,-8.0
CCC(=O)Nc1ccc2c(c1)C(=O)N(C)C[C@H](OC)[C@@H](C)CN(C(=O)c1ccccn1)[C@@H](C)CO2,2.2,0.0,26.2*,-4.7,-19.2,-2.0
O=C(Nc1cc2c3c(c1)C1CCCC1CN3CC1CCCC21)c1ccccc1 (stereo unspecified),.,.,.,50.2*,.,.
CC1CCC(C(C)C)C(OC(=O)Cn2c(-c3ccccc3)[n+](C)c3ccccc32)C1 (stereo unspecified),-50.9*!,-2.7,8.9,27.1,35.7,7.5
c1cc(-c2ccc(C3[C@H]4CNC[C@@H]3N4CC3CCCC3)cc2)ccn1 (stereo partly specified),0.9,0.2,42.4*,.,22.4,13.8
CO[C@@H]1CC[C@H]2CCOc3ccc(C#N)cc3C(=O)N(C)[C@@H](C)C(=O)N(C)C[C@@H]1O2,-1.9,0.1,.,-2.9,-2.3,4.8
CNc1ncc(C(=O)C(C)(C)C)s1,.,.,.,6.2,.,.
COC(=O)C[C@@H]1C[C@@H]2c3cc(NC(=O)Nc4ccc(F)cc4)ccc3O[C@@H]2[C@H](CO)O1,-2.1,-0.1,.,-4.0,.,4.7
